High-throughput results deposited in PubChem by several laboratories.
This is a sample that favours compounds with a hit; in the whole collection about 2.4% have one here.
ANO1 block: inhibitors of mouse TMEM16A calcium-activated chloride channel; HEK293 TMEM16A/YFP iodide influx fluorescence, ionomycin; normalized B-score (activity score, 25-100; higher = stronger inhibition) at 10 µM; hit rate 1.2% among 310,000; AID 588511;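 active = ratio plate-corrected score three or more library SD toward inhibition, starting fluorescence score within five deviations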;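 note: score derived from kinetic fluorescence span divided by baseline fluorescence per well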
Target sequence (Q8BHY3 whole entry, looked up): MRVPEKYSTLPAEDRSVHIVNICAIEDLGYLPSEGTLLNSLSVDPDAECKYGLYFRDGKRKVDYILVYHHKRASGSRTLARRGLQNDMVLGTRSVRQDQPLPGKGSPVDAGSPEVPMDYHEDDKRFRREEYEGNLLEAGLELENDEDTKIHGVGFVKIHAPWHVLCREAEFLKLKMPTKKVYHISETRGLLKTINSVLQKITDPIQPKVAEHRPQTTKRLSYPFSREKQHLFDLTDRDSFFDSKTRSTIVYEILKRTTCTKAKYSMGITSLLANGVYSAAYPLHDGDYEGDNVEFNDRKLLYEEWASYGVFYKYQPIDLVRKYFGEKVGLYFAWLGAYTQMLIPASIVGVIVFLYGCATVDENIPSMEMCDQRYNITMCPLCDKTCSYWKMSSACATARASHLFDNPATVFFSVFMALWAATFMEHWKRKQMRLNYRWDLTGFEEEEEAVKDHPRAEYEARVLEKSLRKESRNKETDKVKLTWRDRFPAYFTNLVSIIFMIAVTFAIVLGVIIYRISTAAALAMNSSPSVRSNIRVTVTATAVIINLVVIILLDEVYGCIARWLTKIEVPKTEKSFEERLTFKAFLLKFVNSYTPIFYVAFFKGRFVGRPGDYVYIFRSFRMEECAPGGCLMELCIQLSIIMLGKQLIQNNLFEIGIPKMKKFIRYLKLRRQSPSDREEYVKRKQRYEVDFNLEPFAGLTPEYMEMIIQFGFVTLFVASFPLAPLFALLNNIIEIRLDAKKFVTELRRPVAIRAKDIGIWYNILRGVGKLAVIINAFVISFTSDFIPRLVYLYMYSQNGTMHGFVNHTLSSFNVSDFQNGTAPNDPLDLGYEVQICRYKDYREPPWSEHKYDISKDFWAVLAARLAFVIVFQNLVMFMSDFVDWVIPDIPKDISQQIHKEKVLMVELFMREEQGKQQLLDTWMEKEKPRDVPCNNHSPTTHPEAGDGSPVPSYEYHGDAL
UBC13 polyUb: blocks human UBC13 polyubiquitin chain formation; P61088; TR-FRET; inhibition, % at 20 µM; hit rate 0.47% among 330,000; in the data active = inhibition above about 45%, passing the limit was not always enough
ANO1 activ: mouse TMEM16A channel activation, primary screen | Q8BHY3 | HEK293 TMEM16A/YFP-H148Q/I152L, iodide quench fluorescence; stronger effect = lower value | AID 623877 | B-score at 10 µM | hit rate 0.3% among 340,000;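 active = fluorescence-ratio B-score plate-corrected deviation score at least 3 library SD below zero, with starting fluorescence score within 5 deviations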;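 note: channel opened by trigger with iodide after compound preincubation; score built on the fluorescence ratio of max minus min over baseline; more negative score means more quench and so TMEM16A activation or potentiation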
Apaf1 inhib: human Apaf-1 inhibition; reconstituted apoptosome caspase-3 activity, DEVD-Rh110 fluorescence; O14727; AID 489030; inhibition, % at 20 µM; hit rate 0.71% among 330,000; active = inhibition of at least 40% at 20 µM;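 note: plate controls were DMSO wells for no effect and DEVD-CHO caspase inhibitor wells for full effect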
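System – cell-free apoptosome with Apaf-1, procaspase-3 and caspase-9 · Buffer or medium – pH 7.5 Hepes buffer with CHAPS, BSA, DTT · Also added – cytochrome c with DEVD-Rh110 · Times – 30 min compound preincubation, 50 min activation, room temperature · Technique – Rh110 fluorescence intensity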
DNA FID counter: counter-screen for HCV NS3 helicase inhibitors: DNA intercalator displacement. DNA fluorescent intercalator displacement, fluorescence. hit rate 0.17% among 290,000. inhibition, % at 7.9 µM; in the data active = inhibition above about 37%;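 note: 0% = vehicle and 100% = reference compound; higher means more ethidium bromide displaced from hairpin DNA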
TMEM16A reconf: re-confirmation of mouse TMEM16A chloride channel inhibitors; shares compounds with ANO1 block; inhibition, % at 10 µM; hit rate 39% among 2,300; HEK293 TMEM16A/YFP-H148Q, iodide quench fluorescence; ionomycin added to raise cell calcium;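 active = mean duplicate percent inhibition, scaled so buffer wells are 0 and the reference blocker 100, over three buffer SD above buffer mean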
HEK293 Ca mobil: alters calcium mobilization in TMEM16A HEK293 cells, counter-screen. hit rate 2% among 2,300. AID 652231. shares compounds with ANO1 block. calcium response (% of ionomycin), % at 10 µM. TMEM16A/YFP HEK293, Fluo4 calcium mobilization;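 active = duplicate-averaged calcium signal over 20% of the ionomycin maximum, relative to buffer baseline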;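 note: each well's signal is peak minus trough fluorescence divided by its pre-addition baseline; 0% = buffer wells and 100% = ionomycin wells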
YFP-HEK293 quench: counter-screen for TMEM16A inhibitors: effect in parental YFP-HEK293 cells; AID 652233; 2,300 tested, under 10 active; iodide YFP quench, ionomycin; YFP ratio F(max-min)/F0 at 10 µM; shares compounds with ANO1 block;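 active = yellow fluorescent protein signal ratio exceeding the buffer control mean by over 5 SD of those controls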;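 note: ratio is mean of duplicate wells from kinetic YFP trace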
ClC-1 rat inh: selectivity of TMEM16A inhibitors: inhibition of rat ClC-1 chloride channel; CHO ClC-1-YFP, iodide influx fluorescence quench; iodide control reads 0, buffer control 100; AID 652236; ratio percent, % at 10 µM; shares compounds with ANO1 block; 2,300 tested, under 10 active;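 active = duplicate-mean ratio percent above the mean of iodide-only control wells, which defines zero, plus 5 of their SD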;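 note: higher percent means stronger block of ClC-1 iodide influx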
An asterisk follows results filed as active; i = inactive; . = not tested or not shown.

SMILES	ANO1 block	UBC13 polyUb	ANO1 activ	Apaf1 inhib	DNA FID counter	TMEM16A reconf	HEK293 Ca mobil	YFP-HEK293 quench	ClC-1 rat inh
Cc1ccc2nc(SCc3nc4c(cnn4-c4ccccc4)c(=O)[nH]3)[nH]c2c1	25*	-9	i	6	-2	i	i	-0.92	-4
COc1ccc(Cc2nc(C(=O)Nc3ccccc3)cs2)cc1	100*	1	i	8	-11	24%*	i	-1.1	-15
COc1ccccc1C(=O)NCCCN1CCCC1=O	25*	2	i	-12	1	i	i	-1.1	-16
NS(=O)(=O)c1ccc(CNS(=O)(=O)c2cc(Cl)ccc2Cl)cc1	i	-1	i	1	-1	.	.	.	.
N#CC(C#N)=C1C=C2C=C(N3CCCCCC3)CCC2CC1 (stereo not drawn)	.	.	i	.	-8	.	.	.	.
COc1c(C)cc(Br)cc1C(=O)Nc1ccc(Cc2ccncc2)cc1	100*	-2	i	19	-16	i	i	-0.9	-10
COc1ccc(CN2CCc3c([nH]c4ccccc34)C2)c(OC)c1C	i	13	i	-2	12	.	.	.	.
O=C(CCS(=O)(=O)c1ccccc1)N1CCN(c2cccc(C(F)(F)F)c2)CC1	25*	3	i	25	-35	i	i	-1.1	-15
CC(C)c1ccc(S(=O)(=O)/N=C2\C=C(NS(=O)(=O)c3ccccc3)C(=O)c3ccccc32)cc1	100*	.	i	.	27	91%*	i	-0.92	-24
Cc1cc(Cl)c(S(=O)(=O)N2CCCC2)cc1OCC(=O)NC1CCCCC1	100*	6	i	-2	-35	22%*	i	-0.95	-21
COc1ccc(Nc2c3ccccc3nc3ccccc23)cc1	i	-54	i	4	26	.	.	.	.
O=[N+]([O-])c1ccc(-c2cnc(SC(c3ccccc3)c3ccccc3)[nH]2)cc1	i	-7	i	13	9	.	.	.	.
CCN1C(=O)c2cccc3c(NC(=O)C(C)(C)C)ccc1c23	i	-5	i	13	-8	.	.	.	.
Cc1cc(C(=O)CSc2nnc(-c3cccnc3)n2-c2ccccc2F)c(C)n1CC1CCCO1 (stereo not drawn)	i	9	i	7	-30	.	.	.	.
O=C(CSc1ccc2ccccc2c1)Nc1ccncc1	100*	14	i	-2	4	18%*	i	-0.84	-10
Cc1nnc(SCCOC(N)=O)n1C	.	.	i	.	0	.	.	.	.
O=C(Nc1ccc2c(c1)Cc1ccccc1-2)c1cc2ccccc2o1	i	8	i	2	3	.	.	.	.
O=C(CCc1nc2ccccc2[nH]1)Nc1ccc(F)cc1	25*	2	i	-21	0	i	i	-1.1	-4
Nc1nc(N)nc(-c2cc(O)ccc2O)n1	.	12	i	-2	.	.	.	.	.
C/C(=C\C(=O)c1ccc(F)cc1)NCc1ccc2c(c1)OCO2	100*	-2	-52*	8	-7	i	i	-1.2	-18
COc1ccc(NC(=O)CSc2nccn2Cc2ccco2)cc1	i	2	i	5	-7	.	.	.	.
CN(C)CCNS(=O)(=O)c1ccc(N2CCc3ccccc32)c([N+](=O)[O-])c1	i	-99	i	12	34	.	.	.	.
COc1ccc(C)cc1NC(=O)c1cc2c(s1)CCC2	i	6	i	4	-7	.	.	.	.
O=C(NCc1ccc(Cl)cc1)c1csc(-c2cccnc2)n1	i	2	i	-5	-19	.	.	.	.
CC1(C)CC(=O)C2=C(C1)OC1=C(C(=O)CC(C)(C)C1)C2c1ccc(O)cc1O	i	5	i	-1	-5	i	i	-0.58	-4
SMILES	ANO1 block	UBC13 polyUb	ANO1 activ	Apaf1 inhib	DNA FID counter	TMEM16A reconf	HEK293 Ca mobil	YFP-HEK293 quench	ClC-1 rat inh
Cc1ccc(Nc2nc(-c3c(C)nc4ccccn34)cs2)cc1	25*	14	i	17	8	32%*	i	-1.4	-16
CCOC(=O)CC1(C)NC(C(=O)O)C(C)(C)S1 (stereo not drawn)	.	.	i	.	.	.	.	.	.
CCS(=O)(=O)Nc1cccc(C2=NN(S(=O)(=O)c3ccccc3)C(c3cccs3)C2)c1 (stereo not drawn)	i	7	i	16	-16	i	i	-0.86	-20
C=C(c1ccc(O)cc1)c1ccc(O)cc1	100*	14	i	6	-6	24%*	i	-1.1	-15
CCc1nc(SCC(=O)c2cccs2)c2oc3ccccc3c2n1	100*	10	i	7	-9	i	i	-1.1	-12
CCOC(=O)N1CCN(CC(O)COc2ccc3c(c2)CCC3)CC1 (stereo not drawn)	i	-1	i	-13	-34	.	.	.	.
O=C(Nc1ccncc1)c1cc(S(=O)(=O)N2CCOCC2)ccc1Cl	i	3	i	-2	.	.	.	.	.
O=C(NCc1ccco1)c1ccccc1NS(=O)(=O)c1ccc(Br)s1	100*	6	i	3	-19	i	i	-0.82	-22
CCCCN1C(=N)N([C@@H](C)CN2CCC[C@H]2CN2C(N)=NC[C@@H]2Cc2ccccc2)C[C@H]1Cc1ccccc1	.	28	i	24	.	.	.	.	.
NC(=O)[C@@H]1CCCN1Cc1nc(-c2ccccc2)no1	i	-4	i	-1	-1	.	.	.	.
S=C(NCC1CCCO1)Nc1ccc(Nc2ccccc2)cc1 (stereo not drawn)	100*	3	i	-5	-2	i	i	-0.84	-8
O=[N+]([O-])c1cccc(S(=O)(=O)N2CCCCC2c2cccnc2)c1 (stereo not drawn)	i	6	i	-9	-8	.	.	.	.
CCOC(=O)c1c(S(=O)(=O)NCC(C)c2ccccc2)c(C)n(C)c1C (stereo not drawn)	i	-8	i	19	-41	.	.	.	.
COc1ccc(S(=O)(=O)Nc2cccc(S(=O)(=O)N3CCCCCC3)c2)cc1	i	.	i	.	-14	.	.	.	.
